# In ChEMBL document CHEMBL1138748, “A prodrug approach toward the development of water soluble fluoroquinolones and structure--activity relationships of quinoline-3-carboxylic acids” (2004):
# Columns and labels:
# Format in all cases: functional
# Enterococcus faecalis = assay: Antibacterial activity against Enterococcus faecalis strain 29212
# Outline: (§1)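 Broth microdilution MIC run to NCCLS standards: serial 2-fold dilutions in cation-adjusted Mueller–Hinton broth, inoculum ~5 × 10^5 CFU/mL, incubated 35 °C for 18–24 h. Trays were read by eye, and the MIC was taken as the lowest concentration giving complete growth inhibition (no visible turbidity).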
# Staphylococcus aureus [1] = assay: Antibacterial activity against Staphylococcus aureus strain St au 33591 MRSA; outline: as §1
# Escherichia coli = assay: Antibacterial activity against Escherichia coli strain 25922; outline: as §1
# Pseudomonas aeruginosa = assay: Antibacterial activity against Pseudomonas aeruginosa strain 27853; outline: as §1
# Staphylococcus aureus [2] = assay: Antibacterial activity against Staphylococcus aureus strain St au 29213; outline: as §1
MIC (Enterococcus faecalis),MIC (Staphylococcus aureus [1]),MIC (Escherichia coli),MIC (Pseudomonas aeruginosa),MIC (Staphylococcus aureus [2]),Structure (SMILES)
> 50 µg/mL,3.13 µg/mL,6.25 µg/mL,12.5 µg/mL,6.25 µg/mL,COc1c(N2CC3CC2CN3)c(F)cc2c(=O)c(C(=O)O)cn(-c3ccc(O)cc3)c12 (stereo not given)
1.56 µg/mL,0.2 µg/mL,0.05 µg/mL,3.13 µg/mL,0.2 µg/mL,CN1CCN(c2nc3c(cc2F)c(=O)c(C(=O)O)cn3-c2ccc(O)cc2)CC1
25 µg/mL,3.13 µg/mL,6.25 µg/mL,50 µg/mL,3.13 µg/mL,COc1c(N2CCC(CN)C2)c(F)cc2c(=O)c(C(=O)O)cn(-c3ccc(O)cc3)c12 (stereo not given)
3.13 µg/mL,0.4 µg/mL,0.1 µg/mL,3.13 µg/mL,0.4 µg/mL,COc1c(N2CCN(C)CC2)c(F)cc2c(=O)c(C(=O)O)cn(-c3ccc(O)cc3)c12
25 µg/mL,1.56 µg/mL,1.56 µg/mL,6.25 µg/mL,1.56 µg/mL,COc1c(N2CCC(N)C2)c(F)cc2c(=O)c(C(=O)O)cn(-c3ccc(O)cc3)c12 (stereo not given)
25 µg/mL,0.4 µg/mL,0.78 µg/mL,6.25 µg/mL,0.2 µg/mL,COc1c(N2CCNCC2)c(F)cc2c(=O)c(C(=O)O)cn(-c3ccc(O)cc3)c12
12.5 µg/mL,0.78 µg/mL,1.56 µg/mL,6.25 µg/mL,0.78 µg/mL,COc1c(N2CC3CCCNC3C2)c(F)cc2c(=O)c(C(=O)O)cn(-c3ccc(O)cc3)c12 (stereo not given)
1.56 µg/mL,0.1 µg/mL,0.1 µg/mL,1.56 µg/mL,0.1 µg/mL,COc1c(N2C[C@@H]3[C@@H](N)[C@@H]3C2)c(F)cc2c(=O)c(C(=O)O)cn(-c3ccc(O)cc3)c12
12.5 µg/mL,0.78 µg/mL,0.78 µg/mL,6.25 µg/mL,0.78 µg/mL,COc1c(N2C[C@@H](C)[C@H](C)C2)c(F)cc2c(=O)c(C(=O)O)cn(-c3ccc(O)cc3)c12

# Continued, molecule first:
Structure (SMILES),MIC (Enterococcus faecalis),MIC (Staphylococcus aureus [1]),MIC (Escherichia coli),MIC (Pseudomonas aeruginosa),MIC (Staphylococcus aureus [2])
O=C(O)c1cn(-c2ccc(O)cc2)c2cc(N3CC4CC3CN4)c(F)cc2c1=O (stereo not given),12.5 µg/mL,0.78 µg/mL,1.56 µg/mL,6.25 µg/mL,0.78 µg/mL
N[C@@H]1CN(c2cc3c(cc2F)c(=O)c(C(=O)O)cn3-c2ccc(O)cc2)CC12CC2,0.78 µg/mL,0.1 µg/mL,0.2 µg/mL,1.56 µg/mL,0.2 µg/mL
O=C(O)c1cn(-c2ccc(O)cc2)c2nc(N3CC4CCCNC4C3)c(F)cc2c1=O (stereo not given),3.13 µg/mL,0.4 µg/mL,1.56 µg/mL,1.56 µg/mL,0.4 µg/mL
C[C@H]1CN(c2nc3c(cc2F)c(=O)c(C(=O)O)cn3-c2ccc(O)cc2)C[C@H]1N,1.56 µg/mL,0.4 µg/mL,0.4 µg/mL,0.78 µg/mL,0.4 µg/mL
N[C@@H]1CCC[C@@H]2CN(c3cc4c(cc3F)c(=O)c(C(=O)O)cn4-c3ccc(O)cc3)C[C@@H]21,1.56 µg/mL,0.2 µg/mL,3.13 µg/mL,12.5 µg/mL,0.2 µg/mL
NCC1CCN(c2nc3c(cc2F)c(=O)c(C(=O)O)cn3-c2ccc(O)cc2)C1 (stereo not given),3.13 µg/mL,1.56 µg/mL,3.13 µg/mL,6.25 µg/mL,0.4 µg/mL
C[C@H](N)[C@@H]1CCN(c2nc3c(cc2F)c(=O)c(C(=O)O)cn3-c2ccc(O)cc2)C1,6.25 µg/mL,1.56 µg/mL,1.56 µg/mL,12.5 µg/mL,1.56 µg/mL
NC1CCN(c2cc3c(cc2F)c(=O)c(C(=O)O)cn3-c2ccc(O)cc2)C1 (stereo not given),3.13 µg/mL,0.4 µg/mL,0.4 µg/mL,1.56 µg/mL,0.4 µg/mL
C[C@@H](N)[C@H]1CCN(c2nc3c(cc2F)c(=O)c(C(=O)O)cn3-c2ccc(O)cc2)C1,12.5 µg/mL,1.56 µg/mL,6.25 µg/mL,12.5 µg/mL,1.56 µg/mL
N[C@H]1CN(c2nc3c(cc2F)c(=O)c(C(=O)O)cn3-c2ccc(O)cc2)CC12CC2,0.78 µg/mL,0.4 µg/mL,0.2 µg/mL,0.78 µg/mL,0.2 µg/mL
C[C@@H]1CN(c2cc3c(cc2F)c(=O)c(C(=O)O)cn3-c2ccc(O)cc2)C[C@H]1N,1.56 µg/mL,0.2 µg/mL,0.2 µg/mL,1.56 µg/mL,0.2 µg/mL
C[C@@H]1CN(c2nc3c(cc2F)c(=O)c(C(=O)O)cn3-c2ccc(O)cc2)C[C@H](C)N1,12.5 µg/mL,6.25 µg/mL,0.4 µg/mL,6.25 µg/mL,3.13 µg/mL
O=C(O)c1cn(-c2ccc(O)cc2)c2nc(N3CC4CC3CN4)c(F)cc2c1=O (stereo not given),> 50 µg/mL,3.13 µg/mL,1.56 µg/mL,3.13 µg/mL,1.56 µg/mL
O=C(O)c1cn(-c2ccc(O)cc2)c2nc(N3CCNCC3)c(F)cc2c1=O,12.5 µg/mL,1.56 µg/mL,1.56 µg/mL,3.13 µg/mL,1.56 µg/mL
